Reference: ChEMBL document CHEMBL4196073, “The aminopyridine-3,5-dicarbonitrile core for the design of new non-nucleoside-like agonists of the human adenosine A2B receptor” (Eur J Med Chem, 2018)
Active and inactive are the calls of the source. The calls are words filed in the database; no cut-off is given here.

Assays:
[1] = biological target: T1, Adenosine receptor A2b (Homo sapiens) (UniProt P29275); test: Antagonist activity at human adenosine A2B receptor expressed in CHO cell membranes assessed as inhibition of NECA-stimulated cAMP accumulation at 1 uM by AlphaScreen assay; type: functional, cell-based
T1 sequence (whole entry): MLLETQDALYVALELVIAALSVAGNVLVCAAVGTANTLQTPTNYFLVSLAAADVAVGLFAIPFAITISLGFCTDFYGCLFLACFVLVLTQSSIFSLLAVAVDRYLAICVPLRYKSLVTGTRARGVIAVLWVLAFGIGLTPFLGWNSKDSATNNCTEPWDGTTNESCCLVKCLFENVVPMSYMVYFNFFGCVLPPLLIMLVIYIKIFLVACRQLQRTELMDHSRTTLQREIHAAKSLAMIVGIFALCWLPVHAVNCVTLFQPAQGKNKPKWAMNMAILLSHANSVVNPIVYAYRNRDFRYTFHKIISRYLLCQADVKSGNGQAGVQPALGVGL
How it was run: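 hA2B-transfected CHO cells in HBSS, 5 mM HEPES, 0.5 mM Ro 20-1724, 0.1% BSA; compound at 1 μM given with NECA 100 nM; cAMP production measured by AlphaScreen.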

[2] = biological target: T2, Adenosine receptor A1 (Homo sapiens) (UniProt P30542); test: Displacement of [3H]DPCPX from human adenosine A1 receptor expressed in CHO cell membranes at 1 uM after 90 mins by scintillation counting analysis
T2 sequence (whole entry): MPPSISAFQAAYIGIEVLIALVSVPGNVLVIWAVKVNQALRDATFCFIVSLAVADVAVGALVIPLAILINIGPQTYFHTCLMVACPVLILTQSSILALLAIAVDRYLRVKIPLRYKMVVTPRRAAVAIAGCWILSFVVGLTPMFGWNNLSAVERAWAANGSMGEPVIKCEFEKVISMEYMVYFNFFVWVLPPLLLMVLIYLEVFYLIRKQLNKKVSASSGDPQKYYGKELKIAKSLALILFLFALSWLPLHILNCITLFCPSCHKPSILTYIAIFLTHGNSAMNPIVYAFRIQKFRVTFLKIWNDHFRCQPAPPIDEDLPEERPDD
How it was run: (§1)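 Hypotonic-lysed (5 mM Tris HCl, 1 mM EDTA, pH 7.4), 40000 g pelleted hA1-CHO membranes, 50 µg protein/100 µl, with 1 nM [3H]DPCPX, 90 min, 25°C, 50 mM Tris HCl pH 7.4; nonspecific with 1 µM DPCPX; GF/B filtration, scintillation. Ki via Cheng–Prusoff, four assays in triplicate; I% at 1 μM.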

[3] = biological target: T3, Adenosine receptor A3 (Homo sapiens) (UniProt P0DMS8); test: Displacement of [125I]-ABMECA from human adenosine A3 receptor expressed in CHO cell membranes at 1 uM after 120 mins by scintillation counting analysis
T3 sequence (whole entry): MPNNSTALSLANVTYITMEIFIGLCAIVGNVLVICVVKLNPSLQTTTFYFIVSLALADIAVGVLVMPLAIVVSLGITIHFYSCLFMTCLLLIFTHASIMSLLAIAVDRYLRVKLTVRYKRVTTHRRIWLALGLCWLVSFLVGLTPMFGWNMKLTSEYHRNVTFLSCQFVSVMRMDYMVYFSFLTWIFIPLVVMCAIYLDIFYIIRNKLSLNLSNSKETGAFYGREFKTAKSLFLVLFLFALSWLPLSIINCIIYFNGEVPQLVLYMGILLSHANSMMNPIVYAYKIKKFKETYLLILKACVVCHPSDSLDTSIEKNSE
How it was run: (§2)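 Membranes of hA3-CHO cells, 50 µg protein/100 µl, incubated 120 min at 4°C with 0.5 nM [125I]AB-MECA in 50 mM Tris HCl pH 7.4, 10 mM MgCl2, 1 mM EDTA; 1 µM AB-MECA for nonspecific; filter separation, counted. Ki by Cheng–Prusoff, four assays in triplicate; I% at 1 μM.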

[4] = biological target: T1, Adenosine receptor A2b (Homo sapiens); test: Agonist activity at human adenosine A2B receptor expressed in CHO cell membranes assessed as induction of cAMP accumulation at 1 uM by AlphaScreen assay relative to NECA; type: functional, cell-based
How it was run: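 Whole adherent hA2B-transfected CHO cells (DMEM/F12, 10% FCS, G418), trypsin-detached, in HBSS with 5 mM HEPES, 0.5 mM Ro 20-1724, 0.1% BSA; test compound at 1 μM alone; cAMP by AlphaScreen; efficacy expressed relative to NECA 1 μM taken as 100%.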

Adenosine receptor A2a [5] = biological target: T4, Adenosine receptor A2a (Homo sapiens, UniProt P29274); test: Displacement of [3H]-ZM241385 from human adenosine A2A receptor expressed in CHO cell membranes at 1 uM after 60 mins by scintillation counting analysis
Adenosine receptor A1 = biological target: T5, Adenosine receptor A1 (Homo sapiens, UniProt P30542); test: Displacement of [3H]DPCPX from human adenosine A1 receptor expressed in CHO cell membranes after 90 mins by scintillation counting analysis; how it was run: as §1
T5 sequence (P30542 whole entry): T2 sequence (whole entry)

Adenosine receptor A2b = biological target: T6, Adenosine receptor A2b (Homo sapiens, UniProt P29275); test: Agonist activity at human adenosine A2B receptor expressed in CHO cell membranes assessed as induction of cAMP accumulation by AlphaScreen assay; type: functional, cell-based
T6 sequence (P29275 whole entry): T1 sequence (whole entry)
How it was run: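 Intact hA2B-transfected CHO cells, trypsin-detached, stimulated in HBSS/5 mM HEPES/0.5 mM Ro 20-1724/0.1% BSA with compound alone at 1 nM–1 μM; cAMP read by AlphaScreen kit; EC50 from four separate assays each in triplicate, mean ± SEM.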

Adenosine receptor A2a [6] = biological target: T4, Adenosine receptor A2a; test: Displacement of [3H]-ZM241385 from human adenosine A2A receptor expressed in CHO cell membranes after 60 mins by scintillation counting analysis
Adenosine receptor A3 = biological target: T7, Adenosine receptor A3 (Homo sapiens, UniProt P0DMS8); test: Displacement of [125I]-ABMECA from human adenosine A3 receptor expressed in CHO cell membranes after 120 mins by scintillation counting analysis; how it was run: as §2
T7 sequence (P0DMS8 whole entry): T3 sequence (whole entry)

T4 sequence (P29274 whole entry): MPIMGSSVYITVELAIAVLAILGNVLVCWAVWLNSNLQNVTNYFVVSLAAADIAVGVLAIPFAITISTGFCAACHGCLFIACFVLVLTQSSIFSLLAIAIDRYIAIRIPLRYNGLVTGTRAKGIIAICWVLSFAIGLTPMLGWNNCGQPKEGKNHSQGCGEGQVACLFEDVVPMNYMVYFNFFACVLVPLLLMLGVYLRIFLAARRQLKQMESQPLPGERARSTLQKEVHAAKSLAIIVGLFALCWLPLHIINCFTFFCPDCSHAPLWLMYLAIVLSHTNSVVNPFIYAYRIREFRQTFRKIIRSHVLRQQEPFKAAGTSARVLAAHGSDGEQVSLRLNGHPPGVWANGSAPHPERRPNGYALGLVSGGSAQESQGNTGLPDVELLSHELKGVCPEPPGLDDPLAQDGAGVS

SMILES	inhibition [1]	inhibition [2] [%]	inhibition [3] [%]	Efficacy [4] [%]	inhibition (Adenosine receptor A2a [5]) [%]	Ki (Adenosine receptor A1) [nM]	EC50 (Adenosine receptor A2b) [nM]	Ki (Adenosine receptor A2a [6]) [nM]	Ki (Adenosine receptor A3) [nM]
N#Cc1c(N)nc(SCc2nc3ccccc3[nH]2)c(C#N)c1-c1ccc(OCC2CC2)cc1	inactive	21	1	12	6				
N#Cc1c(N)nc(SCc2cccc(C(N)=O)c2)c(C#N)c1-c1ccc(OCC2CC2)cc1			1	69	25	83	12.7		
N#Cc1c(N)nc(SCc2csc(N)n2)c(C#N)c1-c1ccc(OCC2CC2)cc1	inactive		1	17	1	140			
N#Cc1c(N)nc2sc(C(N)=O)c(N)c2c1-c1ccc(OCC2CC2)cc1		19	13	1	3				
C=C(C)COc1ccc(-c2c(C#N)c(N)nc(SCC(N)=O)c2C#N)cc1			4	2	31	872			
CC(C)COc1ccc(-c2c(C#N)c(N)nc(SCC(N)=O)c2C#N)cc1			9	1		603		307	
N#Cc1c(N)nc(SCC(=O)NO)c(C#N)c1-c1ccc(OCC2CC2)cc1			31	20	1	536			
N#Cc1c(N)nc(SCC2=NCCN2)c(C#N)c1-c1ccc(OCC2CC2)cc1	inactive		6	7	14	483			
N#Cc1c(N)nc(SCC(N)=O)c(C#N)c1-c1ccc(OCC2CCC2)cc1	inactive	1	1	5	5				
COC(=O)c1cccc(CSc2nc(N)c(C#N)c(-c3ccc(OCC4CC4)cc3)c2C#N)c1			4	27	1	66	347		
COC(=O)CSc1nc(N)c(C#N)c(-c2ccc(OCC3CC3)cc2)c1C#N	inactive	23	1	1	1				
N#Cc1c(N)nc(SCn2cncn2)c(C#N)c1-c1ccc(OCC2CC2)cc1	inactive	12	1	1	1				
N#Cc1c(N)nc(SCc2ccn[nH]2)c(C#N)c1-c1ccc(OCC2CC2)cc1			6	48	2	552	84		
N#Cc1c(N)nc(SCc2cccnc2)c(C#N)c1-c1ccc(OCC2CC2)cc1			19	1		67		424	
N#Cc1c(N)nc(SCC(N)=O)c(C#N)c1-c1ccc(OCC2CC2)cc1		31	8	100	2		31		
N#Cc1c(N)nc(SCC(=O)NCO)c(C#N)c1-c1ccc(OCC2CC2)cc1		10	8	57	1		182		
C=CCOc1ccc(-c2c(C#N)c(N)nc(SCC(N)=O)c2C#N)cc1				11	18	323			444
N#Cc1c(N)nc(SCc2ncn[nH]2)c(C#N)c1-c1ccc(OCC2CC2)cc1			1	50	1	338	51		
N#Cc1c(N)nc(SCc2nnn[nH]2)c(C#N)c1-c1ccc(OCC2CC2)cc1	inactive	3	1	25	1				
C=CCOc1ccc(-c2c(C#N)c(N)nc(SCc3ccn[nH]3)c2C#N)cc1	inactive		13	7	8	44			
CNC(=O)CSc1nc(N)c(C#N)c(-c2ccc(OCC3CC3)cc2)c1C#N		14	3	63	1		94		
CCOc1ccc(-c2c(C#N)c(N)nc(SCc3ccn[nH]3)c2C#N)cc1			18	34	4	21	332		
N#Cc1c(N)nc(SCc2cnc[nH]2)c(C#N)c1-c1ccc(OCC2CC2)cc1		1	1	50	7		139		
CCOc1ccc(-c2c(C#N)c(N)nc(SCC(N)=O)c2C#N)cc1			20	66	1	345	38		
